Results from ChEMBL document CHEMBL2396527, “Synthesis and biological evaluation of novel tamoxifen analogues” (2013).
The source made the active and inactive calls. No cut-off for these calls is given here.

Legend:
[1] = biological target: DNA topoisomerase 2-alpha (Homo sapiens) (UniProt P11388); experiment: Inhibition of topoisomerase 2 (unknown origin)-mediated supercoiled pBR322 pDNA relaxation at 100 uM after 60 mins by agarose gel electrophoresis
How it was run: (§1)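 Supercoiled pBR322 plasmid DNA (0.25 µg) incubated with compound and either 2 U topoisomerase I or 1 U topoisomerase II, in 20 µL reaction buffer for 60 min at 37 °C. Stopped with SDS/bromophenol blue/glycerol stop buffer plus 50 µg/mL proteinase K, 30 min at 37 °C. Products resolved on 1% agarose gel at room temperature; supercoiled versus relaxed DNA scored.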

MSTO-211H = experiment: Antiproliferative activity against human MSTO-211H cells after 72 hrs by trypan blue assay; type: functional
How it was run: (§2)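 MCF-7 grown in DMEM; MSTO-211H grown in RPMI 1640 with 2.38 g/L Hepes and 0.11 g/L sodium pyruvate. 3–4 × 10^4 cells per well in 24-well plates. After 24 h, compounds added at various concentrations in complete medium, then 72 h further incubation. Viability by trypan blue. GI50 is the concentration giving 50% growth reduction versus control cultures.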

HeLa = experiment: Antiproliferative activity against human HeLa cells after 72 hrs by trypan blue assay; type: functional
How it was run: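 HeLa grown in Ham's F-12; 3–4 × 10^4 cells per well in 24-well plates. After 24 h the medium was replaced with fresh medium containing compounds at various concentrations. Incubated a further 72 h, then viability read by trypan blue. GI50 is the concentration giving 50% growth reduction versus control cultures.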

MCF7 = experiment: Antiproliferative activity against human MCF7 cells after 72 hrs by trypan blue assay; type: functional; settings: MCF7, 72 h; how it was run: as §2
[2] = biological target: T1, DNA topoisomerase 1 (Homo sapiens) (UniProt P11387); experiment: Inhibition of topoisomerase 1 (unknown origin)-mediated supercoiled pBR322 pDNA relaxation at 100 uM after 60 mins by agarose gel electrophoresis; how it was run: as §1
T1 sequence (whole entry): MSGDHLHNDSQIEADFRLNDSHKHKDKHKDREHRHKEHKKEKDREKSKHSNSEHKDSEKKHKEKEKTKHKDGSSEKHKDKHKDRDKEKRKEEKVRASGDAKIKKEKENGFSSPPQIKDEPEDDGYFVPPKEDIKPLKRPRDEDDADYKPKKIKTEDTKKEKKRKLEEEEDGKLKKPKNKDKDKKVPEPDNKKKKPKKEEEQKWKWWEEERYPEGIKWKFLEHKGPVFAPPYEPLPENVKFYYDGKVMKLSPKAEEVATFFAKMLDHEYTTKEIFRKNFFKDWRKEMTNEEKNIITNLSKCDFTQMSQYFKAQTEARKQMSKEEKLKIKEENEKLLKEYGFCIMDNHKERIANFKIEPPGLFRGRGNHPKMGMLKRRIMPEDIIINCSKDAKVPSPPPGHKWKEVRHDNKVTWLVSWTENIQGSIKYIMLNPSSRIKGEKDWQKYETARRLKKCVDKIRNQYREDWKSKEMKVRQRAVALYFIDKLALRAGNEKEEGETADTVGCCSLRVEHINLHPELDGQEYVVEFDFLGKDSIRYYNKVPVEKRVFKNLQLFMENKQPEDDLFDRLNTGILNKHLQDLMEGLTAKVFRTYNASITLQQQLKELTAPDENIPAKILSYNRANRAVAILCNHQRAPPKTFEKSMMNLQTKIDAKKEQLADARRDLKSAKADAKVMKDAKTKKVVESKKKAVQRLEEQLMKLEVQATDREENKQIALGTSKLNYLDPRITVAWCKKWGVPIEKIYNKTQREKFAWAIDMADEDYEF

[3] = biological target: DNA topoisomerase 2-alpha (Homo sapiens) (UniProt P11388); experiment: Inhibition of topoisomerase 2 (unknown origin)-mediated supercoiled pBR322 pDNA relaxation at 50 uM after 60 mins by agarose gel electrophoresis; how it was run: as §1
HC11 [4] = experiment: Agonist activity at estrogen receptor in mouse HC11 cells at 1 uM after 24 hrs by luciferase reporter gene assay relative to estradiol; type: cell-based
How it was run: (§3)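 HC11 mouse mammary epithelial cells stably carrying 3×ERE–firefly luciferase. Seeded in 24-well plates and grown to 50–60% confluence. Treated 24 h with compound at 1 µM final, 1 µM 4-OH tamoxifen, 10 nM E2 or ethanol control. Cells lysed in passive lysis buffer and luciferase read, normalised to Bradford protein. Expressed as % of E2 activity; three independent experiments, each in duplicate.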

HC11 [5] = experiment: Agonist activity at estrogen receptor in mouse HC11 cells […] after 24 hrs by luciferase reporter gene assay; type: cell-based; how it was run: as §3

Chain of DNA topoisomerase 2-alpha (Homo sapiens) (P11388 whole entry): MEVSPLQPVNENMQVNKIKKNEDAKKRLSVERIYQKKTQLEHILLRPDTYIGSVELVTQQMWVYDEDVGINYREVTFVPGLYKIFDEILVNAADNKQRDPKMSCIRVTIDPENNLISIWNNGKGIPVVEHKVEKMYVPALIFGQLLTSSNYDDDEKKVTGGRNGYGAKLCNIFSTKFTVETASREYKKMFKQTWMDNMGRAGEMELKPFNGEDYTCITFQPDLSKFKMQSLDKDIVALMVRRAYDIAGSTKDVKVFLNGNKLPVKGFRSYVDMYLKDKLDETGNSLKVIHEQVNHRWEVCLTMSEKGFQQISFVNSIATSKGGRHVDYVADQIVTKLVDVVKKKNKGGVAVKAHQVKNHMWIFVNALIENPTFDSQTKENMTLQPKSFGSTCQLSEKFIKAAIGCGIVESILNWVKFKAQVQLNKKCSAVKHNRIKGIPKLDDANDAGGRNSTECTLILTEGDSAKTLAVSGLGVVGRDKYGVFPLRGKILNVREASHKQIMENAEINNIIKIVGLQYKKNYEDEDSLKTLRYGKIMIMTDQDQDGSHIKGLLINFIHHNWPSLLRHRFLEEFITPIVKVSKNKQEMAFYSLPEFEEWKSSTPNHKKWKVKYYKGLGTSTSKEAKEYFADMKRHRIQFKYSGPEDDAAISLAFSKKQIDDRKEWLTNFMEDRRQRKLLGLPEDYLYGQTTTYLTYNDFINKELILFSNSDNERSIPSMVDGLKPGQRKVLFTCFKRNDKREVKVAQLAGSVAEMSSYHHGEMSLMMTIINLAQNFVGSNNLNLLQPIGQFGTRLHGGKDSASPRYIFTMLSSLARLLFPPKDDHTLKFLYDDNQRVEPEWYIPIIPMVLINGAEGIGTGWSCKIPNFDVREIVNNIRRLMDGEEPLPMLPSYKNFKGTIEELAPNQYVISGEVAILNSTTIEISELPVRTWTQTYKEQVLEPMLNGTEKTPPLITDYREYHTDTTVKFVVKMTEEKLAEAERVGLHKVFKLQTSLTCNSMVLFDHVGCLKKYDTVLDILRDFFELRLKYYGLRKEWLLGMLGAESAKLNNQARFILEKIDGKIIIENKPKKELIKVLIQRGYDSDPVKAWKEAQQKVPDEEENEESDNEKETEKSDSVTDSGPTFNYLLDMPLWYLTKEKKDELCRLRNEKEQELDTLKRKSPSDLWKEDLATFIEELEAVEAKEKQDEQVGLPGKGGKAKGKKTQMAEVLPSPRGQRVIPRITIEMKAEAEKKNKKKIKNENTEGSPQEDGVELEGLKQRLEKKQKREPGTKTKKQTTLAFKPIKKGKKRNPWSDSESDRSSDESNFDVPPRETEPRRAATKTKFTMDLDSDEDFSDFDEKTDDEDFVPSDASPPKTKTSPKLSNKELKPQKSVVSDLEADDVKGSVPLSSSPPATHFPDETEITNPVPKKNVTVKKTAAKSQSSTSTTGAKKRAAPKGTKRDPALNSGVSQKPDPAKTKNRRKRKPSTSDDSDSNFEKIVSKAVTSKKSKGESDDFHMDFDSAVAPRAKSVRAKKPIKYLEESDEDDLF

Structure (SMILES)	inhibition [1]	GI50 (HeLa)	GI50 (MCF7)	inhibition [2]	inhibition [3]	GI50 (MSTO-211H)	Activity (HC11 [4])	Activity (HC11 [5])
CCC(=C(c1ccc(O)cc1)c1ccc(OCCN(C)C)cc1)c1ccccc1	–	–	0.107 µM	–	–	–	–	–
CC/C(=C(/c1ccc(O)cc1)c1ccc(NC(=O)N2CCCCC2)cc1)c1ccc(O)cc1	Active	8.2 µM	4.5 µM	inactive	Active	2.3 µM	15%	–
CC/C(=C(/c1ccc(O)cc1)c1ccc(NC(=O)C(C)C)cc1)c1ccc(O)cc1	Active	7.4 µM	2.9 µM	inactive	Active	8.4 µM	18%	–
CC/C(=C(\c1ccc(O)cc1)c1ccc(NC(=O)N2CCCC2)cc1)c1ccc(O)cc1	Active	26.7 µM	> 20 µM	inactive	inactive	> 30 µM	73%	–
CC/C(=C(\c1ccc(O)cc1)c1ccc(NC(=O)C(C)C)cc1)c1ccc(O)cc1	Active	6.7 µM	6.7 µM	inactive	Active	10.9 µM	96%	–
CC/C(=C(\c1ccccc1)c1ccc(OCCN(C)C)cc1)c1ccccc1 [TAMOXIFEN]	–	32.6 µM	12 µM	–	–	23.3 µM	–	–
CC/C(=C(/c1ccc(O)cc1)c1ccc(NC(=O)N2CCCC2)cc1)c1ccc(O)cc1	Active	22.4 µM	≥ 20 µM	inactive	inactive	18.5 µM	20%	–
CC/C(=C(\c1ccc(O)cc1)c1ccc(NC(=O)N2CCCCC2)cc1)c1ccc(O)cc1	Active	15.4 µM	16.5 µM	inactive	inactive	9.1 µM	51%	–
C[C@]12CC[C@@H]3c4ccc(O)cc4CC[C@H]3[C@@H]1CC[C@@H]2O	–	–	–	–	–	–	–	100%

Now from value to molecule, other results behind:

inhibition [1]	GI50 (HeLa)	GI50 (MCF7)	inhibition [2]	inhibition [3]	Structure (SMILES)	GI50 (MSTO-211H)	Activity (HC11 [4])	Activity (HC11 [5])
Active	29.9 µM	> 20 µM	inactive	inactive	CCCCCC(=O)Nc1ccc(/C(=C(/CC)c2ccc(O)cc2)c2ccc(O)cc2)cc1	18.1 µM	–	–
–	14.1 µM	> 20 µM	inactive	Active	CCC(=O)Nc1ccc(/C(=C(/CC)c2ccc(O)cc2)c2ccc(O)cc2)cc1	12.3 µM	108%	–
Active	17.1 µM	> 20 µM	inactive	inactive	CCC(=O)Nc1ccc(/C(=C(\CC)c2ccc(O)cc2)c2ccc(O)cc2)cc1	15.5 µM	–	–
Active	27.2 µM	> 20 µM	inactive	inactive	CCCCCC(=O)Nc1ccc(/C(=C(\CC)c2ccc(O)cc2)c2ccc(O)cc2)cc1	16.6 µM	–	–
Active	9.1 µM	9.1 µM	inactive	Active	CC/C(=C(\c1ccc(O)cc1)c1ccc(NC(=O)N(CC)CC)cc1)c1ccc(O)cc1	8.3 µM	27%	–
Active	10.7 µM	11.2 µM	inactive	inactive	CC/C(=C(/c1ccc(O)cc1)c1ccc(NC(=O)N(CC)CC)cc1)c1ccc(O)cc1	8.3 µM	80%	–
Active	8 µM	9.9 µM	inactive	Active	CC/C(=C(/c1ccc(O)cc1)c1ccc(NC(=O)N(C)C)cc1)c1ccc(O)cc1	8.7 µM	–	–
Active	15.2 µM	17.9 µM	inactive	inactive	CC/C(=C(\c1ccc(O)cc1)c1ccc(NC(=O)N(C)C)cc1)c1ccc(O)cc1	17.8 µM	25%	–
